Assay results: ChEMBL document CHEMBL1177643, “Synthesis, DNA-binding ability and anticancer activity of benzothiazole/benzoxazole-pyrrolo[2,1-c][1,4]benzodiazepine conjugates” (Bioorg Med Chem, 2010)

Columns and labels:
[1] = tested on: SK-OV-3; experiment: Growth inhibition of human SKOV3 cells after 48 hrs by sulforhodamine B assay; assay type: functional; conditions: SK-OV-3, 48 h
Procedure, shortened: (§1)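 Panel of 60 human cancer cell lines; for each compound, dose–response curves per cell line measured at a minimum of five concentrations at 10-fold dilutions. Cells exposed continuously to drug for 48 h, and growth was read out by sulforhodamine B staining.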

[2] = tested on: SN12C; experiment: Growth inhibition of human SN12C cells after 48 hrs by sulforhodamine B assay; assay type: functional; procedure, shortened: as §1
[3] = tested on: SW-620; experiment: Growth inhibition of human SW620 cells after 48 hrs by sulforhodamine B assay; assay type: functional; conditions: SW-620, 48 h; procedure, shortened: as §1
[4] = tested on: SK-MEL-28; experiment: Growth inhibition of human SK-MEL-28 cells after 48 hrs by sulforhodamine B assay; assay type: functional; conditions: SK-MEL-28, 48 h; procedure, shortened: as §1
[5] = tested on: MDA-MB-231; experiment: Growth inhibition of human MDA-MB-231 cells after 48 hrs by sulforhodamine B assay; assay type: functional; conditions: MDA-MB-231, 48 h; procedure, shortened: as §1
[6] = tested on: SR; experiment: Growth inhibition of human SR cells after 48 hrs by sulforhodamine B assay; assay type: functional; procedure, shortened: as §1
[7] = tested on: HOP-62; experiment: Growth inhibition of human HOP62 cells after 48 hrs by sulforhodamine B assay; assay type: functional; conditions: HOP-62, 48 h; procedure, shortened: as §1
[8] = tested on: A-375; experiment: Cell cycle arrest in human A375 cells assessed as accumulation at G2/M phase at 2 uM after 24 hrs using propidium iodide staining by flow cytometry; assay type: functional
Procedure, shortened: (§2)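 A375 cells (5×10^5) grown 24 h, then exposed to compound 24 h (DMSO control). Trypsin–EDTA harvest, fixed in ice-cold 70% ethanol at 4 °C 30 min, RNase A 37 °C 30 min, propidium iodide staining. DNA content measured by flow cytometry on 20,000 events, gated as sub-G1/G0, G1, S and G2/M.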

[9] = tested on: NCI/ADR-RES; experiment: Growth inhibition of human NCI/ADR-RES cells after 48 hrs by sulforhodamine B assay; assay type: functional; procedure, shortened: as §1
[10] = tested on: SNB-19; experiment: Growth inhibition of human SNB19 cells after 48 hrs by sulforhodamine B assay; assay type: functional; conditions: SNB-19, 48 h; procedure, shortened: as §1
[11] = tested on: Calf thymus DNA; experiment: Binding affinity to calf thymus duplex-form DNA assessed as melting temperature at 1:5 compound/DNA ratio after 18 hrs; assay type: nucleic-acid assay; conditions: Bos taurus
[12] = tested on: NCI-H226; experiment: Growth inhibition of human NCI-H226 cells after 48 hrs by sulforhodamine B assay; assay type: functional; conditions: NCI-H226, 48 h; procedure, shortened: as §1
[13] = tested on: SF-268; experiment: Growth inhibition of human SF268 cells after 48 hrs by sulforhodamine B assay; assay type: functional; conditions: SF-268, 48 h; procedure, shortened: as §1
[14] = tested on: HCT-15; experiment: Growth inhibition of human HCT15 cells after 48 hrs by sulforhodamine B assay; assay type: functional; conditions: HCT-15, 48 h; procedure, shortened: as §1
[15] = tested on: NCI-H522; experiment: Growth inhibition of human NCI-H522 cells after 48 hrs by sulforhodamine B assay; assay type: functional; conditions: NCI-H522, 48 h; procedure, shortened: as §1
[16] = tested on: MDA-MB-435; experiment: Growth inhibition of human MDA-MB-435 cells after 48 hrs by sulforhodamine B assay; assay type: functional; conditions: MDA-MB-435, 48 h; procedure, shortened: as §1
[17] = tested on: A549; experiment: Growth inhibition of human A549 cells after 48 hrs by sulforhodamine B assay; assay type: functional; conditions: A549, 48 h
Procedure, shortened: (§3)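 Dose–response in each cell line over at least five concentrations at 10-fold dilutions, with 48 h continuous exposure and sulforhodamine B read-out.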

[18] = tested on: OVCAR-8; experiment: Growth inhibition of human OVCAR8 cells after 48 hrs by sulforhodamine B assay; assay type: functional; conditions: OVCAR-8, 48 h; procedure, shortened: as §1
[19] = tested on: KM12; experiment: Growth inhibition of human KM12 cells after 48 hrs by sulforhodamine B assay; assay type: functional; conditions: KM12, 48 h; procedure, shortened: as §1
[20] = tested on: SK-MEL-2; experiment: Growth inhibition of human SK-MEL-2 cells after 48 hrs by sulforhodamine B assay; assay type: functional; conditions: SK-MEL-2, 48 h; procedure, shortened: as §1
[21] = tested on: NCI-H460; experiment: Growth inhibition of human NCI-H460 cells after 48 hrs by sulforhodamine B assay; assay type: functional; conditions: NCI-H460, 48 h; procedure, shortened: as §1
[22] = tested on: SF-539; experiment: Growth inhibition of human SF539 cells after 48 hrs by sulforhodamine B assay; assay type: functional; conditions: SF-539, 48 h; procedure, shortened: as §1
[23] = tested on: SK-MEL-5; experiment: Growth inhibition of human SK-MEL-5 cells after 48 hrs by sulforhodamine B assay; assay type: functional; conditions: SK-MEL-5, 48 h; procedure, shortened: as §1
[24] = tested on: A498; experiment: Growth inhibition of human A498 cells after 48 hrs by sulforhodamine B assay; assay type: functional; conditions: A498, 48 h; procedure, shortened: as §3
[25] = tested on: OVCAR-3; experiment: Growth inhibition of human OVCAR-3 cells after 48 hrs by sulforhodamine B assay; assay type: functional; conditions: OVCAR-3, 48 h; procedure, shortened: as §1
[26] = tested on: RXF 393; experiment: Growth inhibition of human RXF393 cells after 48 hrs by sulforhodamine B assay; assay type: functional; conditions: RXF 393, 48 h; procedure, shortened: as §1
[27] = tested on: M14; experiment: Growth inhibition of human M14 cells after 48 hrs by sulforhodamine B assay; assay type: functional; conditions: M14, 48 h; procedure, shortened: as §1
[28] = tested on: Hs-578T; experiment: Growth inhibition of human Hs 578T cells after 48 hrs by sulforhodamine B assay; assay type: functional; procedure, shortened: as §1
[29] = tested on: IGROV-1; experiment: Growth inhibition of human IGROV1 cells after 48 hrs by sulforhodamine B assay; assay type: functional; conditions: IGROV-1, 48 h; procedure, shortened: as §1
[30] = tested on: OVCAR-5; experiment: Growth inhibition of human OVCAR5 cells after 48 hrs by sulforhodamine B assay; assay type: functional; conditions: OVCAR-5, 48 h; procedure, shortened: as §1
[31] = Growth inhibition of human […] cells after 48 hrs by sulforhodamine B assay; assay type: functional; procedure, shortened: as §1
[32] = tested on: MOLT-4; experiment: Growth inhibition of human MOLT4 cells after 48 hrs by sulforhodamine B assay; assay type: functional; conditions: MOLT-4, 48 h; procedure, shortened: as §1
[33] = tested on: Malme-3M; experiment: Growth inhibition of human MALME-3M cells after 48 hrs by sulforhodamine B assay; assay type: functional; procedure, shortened: as §1
[34] = tested on: SF-295; experiment: Growth inhibition of human SF295 cells after 48 hrs by sulforhodamine B assay; assay type: functional; conditions: SF-295, 48 h; procedure, shortened: as §1
[35] = tested on: PC-3; experiment: Growth inhibition of human PC3 cells after 48 hrs by sulforhodamine B assay; assay type: functional; conditions: PC-3, 48 h; procedure, shortened: as §1
[36] = tested on: OVCAR-4; experiment: Growth inhibition of human OVCAR4 cells after 48 hrs by sulforhodamine B assay; assay type: functional; conditions: OVCAR-4, 48 h; procedure, shortened: as §1
[37] = tested on: U-251; experiment: Growth inhibition of human U251 cells after 48 hrs by sulforhodamine B assay; assay type: functional; conditions: U-251, 48 h; procedure, shortened: as §1
[38] = tested on: A-375; experiment: Cell cycle arrest in human A375 cells assessed as accumulation at G0 phase at 2 uM after 24 hrs using propidium iodide staining by flow cytometry; assay type: functional; procedure, shortened: as §2
[39] = tested on: A-375; experiment: Cell cycle arrest in human A375 cells assessed as accumulation at G0/G1 phase at 2 uM after 24 hrs using propidium iodide staining by flow cytometry; assay type: functional; procedure, shortened: as §2
[40] = tested on: HCT-116; experiment: Growth inhibition of human HCT116 cells after 48 hrs by sulforhodamine B assay; assay type: functional; conditions: HCT-116, 48 h; procedure, shortened: as §1
[41] = tested on: K562; experiment: Growth inhibition of human K562 cells after 48 hrs by sulforhodamine B assay; assay type: functional; conditions: K562, 48 h; procedure, shortened: as §1
[42] = tested on: EKVX; experiment: Growth inhibition of human EKVX cells after 48 hrs by sulforhodamine B assay; assay type: functional; procedure, shortened: as §3
[43] = tested on: UACC-257; experiment: Growth inhibition of human UACC257 cells after 48 hrs by sulforhodamine B assay; assay type: functional; conditions: UACC-257, 48 h; procedure, shortened: as §1
[44] = tested on: LOX IMVI; experiment: Growth inhibition of human LOXIMVI cells after 48 hrs by sulforhodamine B assay; assay type: functional; procedure, shortened: as §1

COc1cc(-c2nc3ccccc3s2)ccc1OCCCCOc1cc2c(cc1OC)C(=O)N1CCC[C@H]1C=N2
GI50 [1]: 2400 nM | GI50 [2]: 955 nM | GI50 [3]: 794 nM | GI50 [4]: 2140 nM | GI50 [5]: 525 nM | GI50 [6]: 295 nM | GI50 [7]: 1410 nM | Activity [8]: 4.45% | GI50 [9]: 1910 nM | GI50 [10]: 1620 nM | ΔTm [11]: 0.5 °C | GI50 [12]: 2400 nM | GI50 [13]: 1230 nM | GI50 [14]: 1320 nM | GI50 [15]: 550 nM | GI50 [16]: 1350 nM | GI50 [17]: 2690 nM | GI50 [18]: 1780 nM | GI50 [19]: 1020 nM | GI50 [20]: 1230 nM | GI50 [21]: 646 nM | GI50 [22]: 537 nM | GI50 [23]: 407 nM | GI50 [24]: 1620 nM | GI50 [25]: 724 nM | GI50 [26]: 240 nM | GI50 [27]: 1230 nM | GI50 [28]: 1020 nM | GI50 [29]: 3090 nM | GI50 [30]: 501 nM | GI50 [31]: 309 nM | GI50 [32]: 676 nM | GI50 [33]: 1550 nM | GI50 [34]: 1910 nM | GI50 [35]: 407 nM | GI50 [36]: 1620 nM | GI50 [37]: 417 nM | Activity [38]: 20.86% | Activity [39]: 90.55% | GI50 [40]: 525 nM | GI50 [41]: 339 nM | GI50 [42]: 1740 nM | GI50 [43]: 2190 nM | GI50 [44]: 724 nM
